Screens as filed in PubChem BioAssay.
RanGTP-Impb inh = inhibitors of RanGTP-importin-beta interaction, primary screen, biochemical, FRET, CFP-Ran, YFP-importin-beta, homogeneous; cell-free CFP-Ran/YFP-importin-beta FRET ratio; inhibition, % (no concentration beside the values); 1.1% of 300,000 active;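 active = more than half of the replicate wells show a fall in the fluorescence ratio signal beyond about 16%, limit read from the data, passing the limit was not always enough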;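 note: 0% = DMSO wells and 100% = Ran loaded with GDP instead of GTP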
Hck-Nef inh = blocks Nef-activated human Hck kinase. P08631. inhibition, % at 20 µM. Recombinant Hck-YEEI plus Nef, Z-Lyte FRET kinase assay. 0.68% of 220,000 active. AID 463187;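 active = Hck-Nef kinase inhibition above about 50%, limit read from the data; inactive = inhibition below that limit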;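 note: 0% = DMSO with Hck plus Nef and 100% = Hck alone without Nef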
Runt-SMMHC FRET = inhibitors of human RUNX1 Runt domain binding to CBFb-SMMHC; inhibition, % at 20 µM; Q01196+Q13951; Cerulean-Runt/Venus-CBFb-SMMHC FRET ratio 530/480, 1 h; 0.74% of 220,000 active;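 active = mean inhibition across duplicate retests at 20 µM reaching about 50%, limit read from the data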;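 note: 0% = DMSO wells and 100% = wells with excess untagged CBFb-SMMHC; inhibitors lower the FRET ratio by blocking Runt binding to CBFb-SMMHC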
Runt-CBFb FRET = blocks binding of human RUNX1 Runt domain to CBFb. Q01196+Q13951. Cerulean-Runt/Venus-CBFb FRET ratio 530/480, 1 h. inhibition, % at 20 µM. 0.46% of 220,000 active. AID 1496;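 active = inhibition over about 50% at 20 µM in the single-dose screen, limit read from the data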;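 note: 0% = DMSO wells and 100% = excess unlabeled CBFb competitor control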
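Assay system: Cerulean-Runt domain / Medium: Tris 50 mM pH 7.5, KCl, K2SO4, 0.01% BSA / Timing: protein complex preformed 1 h, compound exposure 1 h, room temperature, dark / Measured by: FRET, excitation 422 nm, emission at 530 and 480 nm / Evaluation: loss of energy transfer signal / Control set: 5 µM unlabeled CBFb as full-inhibition high control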
p-CIP stab down = lowers stability of the mouse p/CIP coactivator protein; Q05BA5; F442A p/CIP-EGFP cells, EGFP fluorescence, 16 h; decrease of EGFP signal, % at 10 µM; 0.01% of 290,000 active;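 active = EGFP signal decrease of at least 30% at 10 µM or well 3 SD below plate mean, unless failing retest; inactive = the rest, including hits failing retest or dose response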
Pemphigus Ab inh = inhibitors of pemphigus antibody binding to human desmoglein-3 | DSG3-coupled beads, scFv-anti-DSG3-GFP binding, flow cytometry; stronger effect = lower value | binding (percent of control), % at 10 µM | 0.48% of 310,000 active | AID 588358;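 active = binding more than 3 SD below its plate's average and above zero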;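 note: hits lower antibody fragment binding to DSG3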
RUNX1 CBFb TR = inhibitors of human RUNX1 Runt domain binding to CBFb; 20% of 480 active; shares compounds with Runt-CBFb FRET; AID 1502; inhibition, % at 20 µM; TR-FRET RUNX1 Runt domain-CBFb binding; in the data active = inhibition above about 40%
The depositor's hits bear a star; ? = inconclusive; · = no result given. Shown are actives, neighbours in structure and some others; about 2.1% of the full set was active somewhere.

SMILES | RanGTP-Impb inh | Hck-Nef inh | Runt-SMMHC FRET | Runt-CBFb FRET | p-CIP stab down | Pemphigus Ab inh | RUNX1 CBFb TR
Cc1ccc(S(=O)(=O)Nc2ccc3c(c2)ncn3C(C)(C)C)cc1 | 2.7 | 3.7 | 1.4 | -1.8 | -6.2 | 98.5 | ·
CN(CC(=O)Nc1ccccc1Cl)C(=O)CSc1nnc(N)s1 | 1.4 | · | · | · | · | 93.5 | ·
CN1c2ccsc2C(O)=C(C(=S)Nc2ccccc2)S1(=O)=O | 89.0* | -0.4 | 91.3* | 52.6* | -4.7 | 89.9 | 33.8
COc1ccc(S(=O)(=O)Nc2cc(C(C)C)c(O)cc2C)cc1 | -1.3 | 5.7 | -0.7 | -1.1 | -6.1 | 99.6 | ·
CC1CCN(C(=O)Cn2c(=O)oc3cc(S(=O)(=O)N4CCCCC4)ccc32)CC1 | -0.4 | · | · | · | -14.4 | 104.2 | ·
Cc1cc(OCC(=O)Nc2ccc3oc(=O)ccc3c2)ccc1Cl | 4.3 | · | · | · | -9.5 | 96.8 | ·
CCOC(=O)C1=C(C)N(c2ccc(OC)cc2)C(=O)/C1=C\c1ccc(O)c(OCC)c1 | -12.2 | -309.3 | -4.1 | 65.2* | -8.9 | 103.9 | 32.2
O=C(O)CSc1c2c(nc3cc(C(=O)N4CCOCC4)ccc13)CCCC2 | 30.8* | 0.2 | 101.7* | 58.7* | -4.2 | 96.4 | 30.7
O=C1C=CC(=O)N1N(c1ccccc1)c1ccccc1 | 1.2 | -3.6 | · | 71.7* | -15.4 | 99.9 | -19.9
COC(=O)c1ccc(NC(=O)C(=O)N2CCN(C(=S)Nc3cccc(C)c3C)CC2)cc1 | ? | 0.5 | 5.3 | -2.2 | 5.6 | 93.2 | ·
Cc1cc(=O)[nH]c(N/N=C/c2ccc(OC(=O)c3cccnc3)cc2)n1 | -2.5 | -14.3 | -3.0 | -0.7 | 7.4 | 98.6 | ·
CC(C)(C)c1ccc(S(=O)(=O)N2CCC(CO)(CC3CCCCO3)CC2)cc1 (configuration not stated) | 2.0 | 8.5 | -3.0 | -5.3 | -5.7 | 103.7 | ·
NC(=S)N/N=C/c1ccc(-c2cc(Cl)cc(Cl)c2)o1 | 0.8 | 6.4 | 11.6 | 51.5* | -3.9 | 102.9 | 16.7
CC(C)NC[C@@H](O)c1ccc(O)c(O)c1 | 11.5 | 1.1 | -3.4 | 2.6 | -0.1 | 120.4 | ·
O=C(C[C@H]1C[C@@H]2c3cc(NC(=O)c4cccnc4)ccc3O[C@@H]2[C@H](CO)O1)NCc1ccncc1 | · | · | · | · | · | 105.8 | ·
COC(=O)c1cc(S(=O)(=O)N2CCCC2=O)c(Cl)cc1Cl | -5.5 | · | · | · | 9.3 | 118.0 | ·
CC(C)C(=O)NC(Nc1cccc2cccnc12)C(Cl)(Cl)Cl (configuration not stated) | 0.7 | 3.7 | 2.9 | 78.8* | -7.0 | · | 48.0*
CCc1cc(=O)oc2cc(OC(=O)c3ccco3)ccc12 | 5.5 | · | · | · | -2.1 | 100.4 | ·
CNS(=O)(=O)c1ccc2nc(NC(=O)c3ccc(N4C(=O)CCC4=O)cc3)sc2c1 | 1.2 | 21.4 | 59.8 | 55.1* | 5.5 | 95.2 | 11.9
Cc1ccn(-c2cc(O)c(-n3ccc(C)n3)cc2O)n1 | 7.6 | 8.5 | 25.3 | 64.1* | -7.0 | 86.6 | 37.1
O=C(CN1CCN(c2ccccc2)CC1)Nc1cccc(C(F)(F)F)c1 | 9.2 | -0.5 | -1.0 | 59.4* | -9.4 | 96.3 | -15.5
Cc1cc(S(=O)(=O)NCc2ccc(N3CCN(C)CC3)cc2)c(C)s1 | -3.7 | 8.6 | 0.9 | 4.8 | -0.9 | 106.8 | ·
COc1cc(C(=O)NCc2nnc(SCC(=O)Nc3nc4ccccc4s3)o2)cc(OC)c1OC | 4.9 | -2.3 | 48.4 | 53.4* | -11.6 | 105.5 | -1.9
COc1ccc(CCn2c(=N)c(C(=O)N3CCN(C)CC3)cc3c(=O)n4ccccc4nc32)cc1 | 6.1 | 7.3 | 124.0* | 64.8* | -5.6 | 111.2 | 30.4
COCCOC(=O)C(C#N)c1nc2ccccc2nc1N1CCN(Cc2ccccc2)CC1 (configuration not stated) | 5.5 | 2.8 | 96.9* | 53.4* | -10.0 | 101.8 | 0.8
COc1ccc(C(=O)NCc2nnc(SCC(=O)Nc3nc4ccccc4s3)o2)cc1 | 0.9 | 1.2 | -3.3 | 56.7* | 2.4 | 85.0* | -23.4
COc1cc(/C=C(/C#N)C(=O)Nc2ccc(Cl)cc2)ccc1Oc1nc(Cl)ncc1F | -1.5 | 21.9 | 2.8 | 1.9 | -17.9 | 88.9 | ·
Cc1nnc(Sc2cc(NCCO)c([N+](=O)[O-])c3nonc23)s1 | -0.6 | -9.2 | 31.3 | 52.2* | -3.0 | 103.4 | 26.9
